The source made the active and inactive calls. The calls are words filed in the database; no cut-off is given here.
How the values were obtained:
Mus musculus = test: Inhibition of DMBA initiated TPA-induced skin tumor promotion in mouse at 85 nmol after 20 weeks by in vivo two-stage carcinogenesis test; format: functional, organism-based
Human gammaherpesvirus 4 [1] = test: Effect on TPA-induced Epstein-Barr virus early antigen activation in Raji cells at 500 mol ratio/32 pmol TPA relative to control
Human gammaherpesvirus 4 [2] = test: Inhibition of TPA-induced Epstein-Barr virus early antigen activation in Raji cells at 100 mol ratio/32 pmol TPA relative to control; values are per cent of control
Human gammaherpesvirus 4 [3] = test: Inhibition of TPA-induced Epstein-Barr virus early antigen activation in Raji cells at 10 mol ratio/32 pmol TPA relative to control; values are per cent of control
Human gammaherpesvirus 4 [4] = test: Effect on TPA-induced Epstein-Barr virus early antigen activation in Raji cells at 1000 mol ratio/32 pmol TPA relative to control
Raji = test: Cell viability of Raji cells; format: functional, Homo sapiens
Method in brief: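 Raji cells were exposed to test compound at 32 nmol, a 1000:1 mol ratio to TPA, and cell viability (%) was scored in the EBV-EA activation system.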

Row | Structure (SMILES) | Activity (Mus musculus) | Activity (Human gammaherpesvirus 4 [1]) | EBV-EA activation (% of control) (Human gammaherpesvirus 4 [2]) | EBV-EA activation (% of control) (Human gammaherpesvirus 4 [3]) | Activity (Human gammaherpesvirus 4 [4]) | Activity (Raji)
1 | C=C(CC[C@@H](C(=O)O)[C@H]1CC[C@@]2(C)C3=CC[C@@H](C(=C)C)[C@](C)(CCC(=O)O)C3=CC[C@]12C)C(C)C [PORICOIC ACID C] | Active | 21.1% | 67.2% | 91.7% | 0% | 70%
2 | CC(C)=CCCC(C(=O)O)[C@H]1CC[C@@]2(C)C3=CC[C@H]4C(C)(C)C(=O)CC[C@]4(C)C3=CC[C@]12C (some centres not stated) [DEHYDROTRAMETENONIC ACID] | – | 30.1% | 71% | 94.2% | 0% | 70%
3 | CC(C)=CCCC(C(=O)O)[C@H]1CC[C@@]2(C)C3=CC[C@H]4C(C)(C)[C@@H](O)CC[C@]4(C)C3=CC[C@]12C (some centres not stated) | – | 45.3% | 79.1% | 100% | 9.2% | 70%
4 | C=C(CCC(C(=O)O)[C@H]1[C@H](O)C[C@@]2(C)C3=CC[C@H]4C(C)(C)C(=O)CC[C@]4(C)C3=CC[C@]12C)C(C)(C)O (some centres not stated) | – | 39.5% | 65.3% | 91.7% | 0% | 70%
5 | C=C(CC[C@@H](C(=O)O)[C@H]1CC[C@@]2(C)C3=C(CC[C@]12C)[C@@]1(C)CC[C@H](O)C(C)(C)[C@@H]1CC3)C(C)C [EBURICOIC ACID] | – | 45.8% | 75.3% | 100% | 9.1% | 70%
6 | C=C(CC[C@@H](C(=O)O)[C@H]1[C@H](O)C[C@@]2(C)C3=C(CC[C@]12C)[C@@]1(C)CC[C@H](OC(C)=O)C(C)(C)[C@@H]1CC3)C(C)C [PACHYMIC ACID] | – | 24.7% | 71.6% | 96.5% | 0% | 70%
7 | C=C(CC[C@@H](C(=O)O)[C@H]1[C@H](O)C[C@@]2(C)C3=CC[C@@H](C(=C)C)[C@](C)(CCC(=O)OC)C3=CC[C@]12C)C(C)C [PORICOIC ACID AM] | – | 9.6% | 57.8% | 81.8% | 0% | 70%
8 | C=C(C)[C@@H]1CC=C2C(=CC[C@]3(C)[C@@H](C(CCC=C(C)C)C(=O)O)CC[C@@]23C)[C@@]1(C)CCC(=O)O (some centres not stated) [16-DEOXYPORICOIC ACID B] | Active | 19.3% | 65% | 90% | 0% | 70%
9 | C=C(C)[C@@H]1CC=C2C(=CC[C@]3(C)[C@@H]([C@@H](CCC(=C)C(C)(C)O)C(=O)O)[C@H](O)C[C@@]23C)[C@@]1(C)CCC(=O)OC [PORICOIC ACID DM] | – | 18.1% | 59% | 86.3% | 0% | 70%
10 | C=C(CC[C@@H](C(=O)O)[C@H]1CC[C@@]2(C)C3=CC[C@H]4C(C)(C)[C@@H](O)CC[C@]4(C)C3=CC[C@]12C)C(C)C [DEHYDROEBURICOIC ACID] | – | 45.1% | 74.9% | 100% | 8.7% | 70%
11 | C=C(CCC(C(=O)O)[C@H]1[C@H](O)[C@H](O)[C@@]2(C)C3=CC[C@H]4C(C)(C)[C@@H](O)CC[C@]4(C)C3=CC[C@]12C)C(C)C (some centres not stated) | – | 22.5% | 70% | 91% | 0% | 70%
12 | C=C(CCC(C(=O)O)[C@H]1CC[C@@]2(C)C3=CC[C@@H](C(=C)C)[C@](C)(CCC(=O)OC)C3=CC[C@]12C)C(C)C (some centres not stated) [PORICOIC ACID CM] | – | 37.2% | 63.4% | 87.6% | 0% | 70%
13 | C=C(CCC(C(=O)O)[C@H]1[C@H](O)C[C@@]2(C)C3=CC[C@H]4C(C)(C)[C@@H](OC(C)=O)CC[C@]4(C)C3=CC[C@]12C)C(C)C (some centres not stated) [DEHYDROPACHYMIC ACID] | – | 28.1% | 72.4% | 95.1% | 0% | 70%
14 | C=C(CCC(C(=O)O)[C@H]1[C@H](O)C[C@@]2(C)[C@]34C=C[C@@]5(OO3)C(C)(C)[C@@H](O)CC[C@]5(C)C4=CC[C@]12C)C(C)C (some centres not stated) | – | 17.4% | 57.8% | 83.6% | 0% | 60%
15 | C=C(CCC(C(=O)O)[C@H]1CC[C@@]2(C)C3=CC[C@H]4C(C)(C)C(=O)CC[C@]4(C)C3=CC[C@]12C)C(C)C (some centres not stated) [DEHYDROEBURICONIC ACID] | – | 43.9% | 79.5% | 100% | 9.5% | 70%
16 | CC1=C(/C=C/C(C)=C/C=C/C(C)=C/C=C/C=C(C)/C=C/C=C(C)/C=C/C2=C(C)CCCC2(C)C)C(C)(C)CCC1 [BETA CAROTENE] | – | 34.2% | 82.1% | 100% | 8.6% | 70%
17 | C=C(C)[C@@H]1CCC2=C(CC[C@]3(C)[C@@H](C(CCC(=C)C(C)(C)O)C(=O)O)[C@H](O)C[C@@]23C)[C@@]1(C)CCC(=O)O (some centres not stated) [25-HYDROXYPORICOIC ACID H] | – | 16.7% | 57.5% | 82.8% | 0% | 70%
18 | C=C(C)[C@@H]1CC=C2C(=CC[C@]3(C)[C@@H](C(CCC(=C)C(C)(C)O)C(=O)O)[C@H](O)C[C@@]23C)[C@@]1(C)CCC(=O)O (some centres not stated) [PORICOIC ACID D] | – | 15.3% | 56.1% | 81.5% | 0% | 70%

From ChEMBL document CHEMBL1143669, “Triterpene acids from Poria cocos and their anti-tumor-promoting effects” (2007)
